Experimental findings from ChEMBL document CHEMBL3124823, “1,2,3-Triazole-containing derivatives of rupestonic acid: click-chemical synthesis and antiviral activities against influenza viruses” (Eur J Med Chem, 2014) are described below.

Series [1] deals with Influenza B virus. As to the kind of experiment: Antiviral activity against Influenza B virus jifang/13/97 infected in MDCK cells assessed as inhibition of plaque formation after 3 to 4 days by crystal violet staining-based assay. Format: functional, organism-based. The conditions noted are these: jifang/13/97, MDCK. The gist of the method:
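Plaque reduction: MDCK monolayers in 12-well plates were PBS-washed and infected with influenza B in trypsin-free maintenance medium for 2 h at 37 °C, 5% CO2. Inoculum was removed and the cells washed three times. A 1.5% agarose/MEM overlay with trypsin (2 μg/ml) and drug was added. After 3-4 days, crystal violet (0.5%) plaque counts against no-drug wells gave IC50 by Reed & Muench. Ribavirin was the control.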

In series [2] the test system is Influenza B virus. The series is described as follows: Ratio of ribavirin IC50 to compound IC50 for Influenza B virus jifang/13/97 infected in MDCK cells. Type of series: functional.
A short description of series [3]: Selectivity index, ratio of TC50 for MDCK cells to IC50 for Influenza B virus jifang/13/97. Type of series: toxicity, cell-based. The note with it: dog, read-out: Selectivity Index. The gist of the method:
(§1)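 Selectivity index = TC50 (MDCK, 48 h visual cytotoxicity) / IC50 from the 40 h CPE-inhibition assay for the given strain.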

In series [4] the test system is Influenza B virus. As to the kind of experiment: Antiviral activity against Influenza B virus jifang/13/97 infected in MDCK cells assessed as inhibition of virus-induced cytopathicity after 40 hrs. The conditions noted are these: jifang/13/97, MDCK. Type of series: functional, organism-based. The gist of the method: (§2)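 CPE reduction in MDCK cells: cells grown 24 h at 37 °C, 5% CO2, then infected and held 2 h at 37 °C before the inoculum was removed. Threefold serial drug dilutions (8 levels from 20 mg/mL DMSO stocks) were added and incubated 40 h at 37 °C. CPE inhibition was scored against cell and virus controls to give IC50. Ribavirin and oseltamivir were the controls.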

For series [5], the system named is Influenza A virus. The series is described as follows: Antiviral activity against Influenza A virus A/hanfang/359/95(H3N2) infected in MDCK cells assessed as inhibition of virus-induced cytopathicity after 40 hrs. Format: functional, organism-based. The essentials: as §2
Series [6] deals with Influenza A virus. The series is described as follows: Antiviral activity against Influenza A virus (A/FM/1/1947(H1N1)) infected in MDCK cells assessed as inhibition of virus-induced cytopathicity after 40 hrs. Type of series: functional, organism-based. The note with it: A/Fort Monmouth/1/1947(H1N1). The essentials: as §2
A general note: Cytopathic effects are the visible damage that an infection or toxin causes in cultured cells.

Series [7] can be described thus: Cytotoxicity against MDCK cells after 48 hrs. Type of series: cell-based, Canis lupus familiaris. The conditions noted are these: dog, read-out: TC50. The gist of the method:
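MDCK cells seeded at 25000 per well and cultured 24 h at 37 °C, 5% CO2. Threefold dilutions were added to the monolayer and culture continued 48 h. Cytopathic changes were recorded by observation, and TC50 was calculated by the Reed & Muench method.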

Series [8] is described as follows: Selectivity index, ratio of TC50 for MDCK cells to IC50 for Influenza A virus A/hanfang/359/95(H3N2). Format: toxicity, cell-based. The note with it: dog, read-out: Selectivity Index. The gist of the method: as §1
A short description of series [9]: Selectivity index, ratio of TC50 for MDCK cells to IC50 for Influenza A virus (A/Tianjinjinnan/15/2009/H1N1). Type of series: toxicity, cell-based. The note with it: dog, read-out: Selectivity Index. The gist of the method: as §1
Series [10] can be described thus: Selectivity index, ratio of TC50 for MDCK cells to IC50 for Influenza A virus (A/FM/1/1947(H1N1)). Type of series: toxicity, cell-based. The note with it: dog, read-out: Selectivity Index. The essentials: as §1

≈ marks a conversion by molar mass, not a printed value.

In general, IC50 refers to the concentration that inhibits the measured activity by half. As to `C=C(C(=O)NCc1cn(Cc2ccc(F)cc2)nn1)[C@@H]1CC[C@H](C)[C@@H]2CC(=O)C(C)=C2C1`, the IC50 was 0.73 µg/mL (≈ 1.67 µM) in [1], 3.92 µg/mL (≈ 8.98 µM) in [4], more than 66.7 µg/mL in series [5] and not below 66.7 µg/mL in series [6]. In [2], the “Ratio IC50” value is reported as more than 4. Besides, the selectivity ratio in [3] came out at 43.8. The CC50 at 48 h in series [7] was found to be 116 µg/mL (≈ 265 µM).

As for `C=C(C(=O)O)[C@@H]1CC[C@H](C)[C@@H]2CC(=O)C(C)=C2C1` [PECHUELOIC ACID], the selectivity ratio is more than 4030 in [3], 25.8 in series [8], more than 1340 in series [9] and more than 111 in series [10]. For the same molecule, the IC50 came to 181 µg/mL (≈ 727 µM) in [4] and 4650 µg/mL (≈ 18700 µM) in [6]. In addition, the CC50 at 48 h in [7] turned out to be 248 µg/mL (≈ 999 µM).

For `C=C(C(=O)NCc1cn(Cc2ccc(Cl)c(Cl)c2)nn1)[C@@H]1CC[C@H](C)[C@@H]2CC(=O)C(C)=C2C1`, the “Ratio IC50” value in series [2] is more than 4. Besides, the selectivity ratio in series [3] came out at 9.9; in series [8], 4.1; in [9], 3. The IC50 in series [4] was 6.79 µg/mL (≈ 13.9 µM); in series [5], 17.5 µg/mL (≈ 35.9 µM); in [6] it was not below 17.2 µg/mL. In addition, the CC50 at 48 h in [7] is 66.7 µg/mL (≈ 137 µM).

Take `C=C(C(=O)NCc1cn(Cc2ccccc2Cl)nn1)[C@@H]1CC[C@H](C)[C@@H]2CC(=O)C(C)=C2C1`: the IC50 was 0.21 µg/mL (≈ 0.464 µM) in [1], 1.71 µg/mL (≈ 3.77 µM) in series [4], more than 7.41 µg/mL in series [5] and more than 7.41 µg/mL in series [6]. Also, the “Ratio IC50” value in series [2] is recorded as more than 4. Moreover, the selectivity ratio in series [3] was 22.5. Also, the CC50 at 48 h in series [7] was 38.5 µg/mL (≈ 85 µM).

Regarding `CCOC(=O)C1=C[C@@H](OC(CC)CC)[C@H](NC(C)=O)[C@@H](N)C1` [OSELTAMIVIR], the values for the selectivity ratio in series [8] and in [10] were 1240 and 448, respectively. The IC50 in series [5] is 1 µg/mL (≈ 3.2 µM); in [6], 2.81 µg/mL (≈ 8.99 µM). Further, the CC50 at 48 h in [7] was 1260 µg/mL (≈ 4030 µM).

Take `C=C(C(=O)OCc1cn(C2CCCCC2)nn1)[C@@H]1CC[C@H](C)[C@@H]2CC(=O)C(C)=C2C1`: the selectivity ratio in series [3] is 6.5; in [8], not below 1.73; in [9], 1.98; in [10] it was 1.73. In addition, the values for the half-maximal inhibitory concentration (IC50) in [4], in series [5] and in series [6] were 18.5 µg/mL (≈ 45 µM), not below 66.7 µg/mL and 66.7 µg/mL (≈ 162 µM), respectively. The CC50 at 48 h in series [7] amounted to 115 µg/mL (≈ 281 µM).

Turning to `C=C(C(=O)OCc1cn(Cc2ccccc2Cl)nn1)[C@@H]1CC[C@H](C)[C@@H]2CC(=O)C(C)=C2C1`, the results for the selectivity ratio in series [3], in series [8] and in series [9] were 10.4, 3.31 and 1.98, respectively. Further, the IC50 in series [4] was 14.8 µg/mL (≈ 32.6 µM); in series [5], 40.2 µg/mL (≈ 88.5 µM); in series [6], more than 66.7 µg/mL. Moreover, the CC50 at 48 h in [7] is 115 µg/mL (≈ 254 µM).

As for `C=C(C(=O)OCc1cn(C2C=CCCC2)nn1)[C@@H]1CC[C@H](C)[C@@H]2CC(=O)C(C)=C2C1` (some centres not stated), the IC50 in [1] is 3.28 µg/mL (≈ 8.01 µM); in series [4], not below 5.14 µg/mL; in series [5], more than 7.41 µg/mL; in series [6] it was 2.82 µg/mL (≈ 6.89 µM). The selectivity ratio in [3] is not below 4.3; in series [10], 8. Further, the CC50 at 48 h in series [7] came to 22.2 µg/mL (≈ 54.3 µM).

As for `C=C(C(=O)OCc1cn(Cc2ccccc2F)nn1)[C@@H]1CC[C@H](C)[C@@H]2CC(=O)C(C)=C2C1`, the IC50 is 0.91 µg/mL (≈ 2.08 µM) in series [1], 2.26 µg/mL (≈ 5.17 µM) in series [4], more than 22.2 µg/mL in series [5] and more than 22.2 µg/mL in series [6]. Besides, the “Ratio IC50” value in [2] is given as more than 4. For the same molecule, the selectivity ratio in [3] was 29.7. The CC50 at 48 h in [7] worked out at 66.7 µg/mL (≈ 152 µM).

As for `NC(=O)c1ncn([C@@H]2O[C@H](CO)[C@@H](O)[C@H]2O)n1` [RIBAVIRIN], the IC50 was 3.27 µg/mL (≈ 13.4 µM) in series [1], 7.84 µg/mL (≈ 32.1 µM) in series [4], 5.59 µg/mL (≈ 22.9 µM) in series [5] and 1.92 µg/mL (≈ 7.86 µM) in series [6]. Also, the selectivity ratio came to 206 in series [3], 213 in series [8], 185 in series [9] and 820 in series [10].

With `C=C(C(=O)NCc1cn(Cc2cccc(Cl)c2)nn1)[C@@H]1CC[C@H](C)[C@@H]2CC(=O)C(C)=C2C1`, the “Ratio IC50” value in series [2] is more than 4. Moreover, in series [3], the selectivity ratio turned out to be 3.9. Also, the IC50 in series [4] was 7.41 µg/mL (≈ 16.4 µM); in series [5] it was more than 7.41 µg/mL; in series [6], more than 7.41 µg/mL. The CC50 at 48 h in [7] is 28.6 µg/mL (≈ 63.2 µM).
